Results as given in ChEMBL document CHEMBL3351657, “γ-Hydroxyethyl piperidine iminosugar and N-alkylated derivatives: a study of their activity as glycosidase inhibitors and as immunosuppressive agents” (Bioorg Med Chem, 2014).

Tests used:
[1] = Inhibition of alpha-glucosidase (unknown origin) using p-nitrophenyl-alpha-D-glucopyranoside substrate incubated for 10 mins by UV spectrophotometry
In short: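 α-Glucosidase (0.1 unit/ml) preincubated with compound 1 h at 37 °C. Reaction started with 10 mM p-nitrophenyl substrate in 100 mM phosphate buffer pH 6.8, run 10 min at 37 °C, and stopped with 0.1 M Na₂CO₃.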

[2] = Inhibition of alpha-galactosidase (unknown origin) using p-nitrophenyl-alpha-D-galactopyranoside substrate incubated for 10 mins by UV spectrophotometry
In short: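 α-Galactosidase (0.1 unit/ml) preincubated with compound 1 h at 37 °C. Substrate added in 200 mM sodium acetate buffer, reaction run 10 min at 37 °C, and stopped with 200 mM borate buffer pH 9.8.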

[3] = tested on: PBMC; test: Immunosuppressive activity in human PBMC assessed as inhibition of cell proliferation using (methyl-3H)thymidine by mixed lymphocyte reaction assay; assay type: functional, cell-based
In short: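 PBMCs at 1.2 × 10⁶ cells/ml in RPMI-1640 with 10% heat-inactivated FCS and antibiotics. 100 µl of each cell suspension mixed with 20 µl diluted compound and cultured 6 days at 37 °C, 5% CO₂. 1 µCi (methyl-³H)thymidine per well added for the last 18 h. Cells harvested on glass filters and cpm counted by liquid scintillation.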

[4] = tested on: B cell; test: Immunosuppressive activity in CPG oligonucleotide-induced human B cells assessed as inhibition of IgG production by immune assay; assay type: functional, cell-based
In short: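 Human B cells stimulated with CpG oligonucleotide and cultured with compound for 7 days at 37 °C, 5% CO₂. IgG concentration in supernatants then measured by immunoassay.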

[5] = tested on: Jurkat; test: Cytotoxicity against human Jurkat cells assessed as cell viability after 3 hrs by WST1 assay; assay type: functional, cell-based; conditions: 48 h, in the assay text read “after 48 hrs” for “after 3 hrs”
In short: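 Jurkat cells in exponential growth seeded at 50 × 10³ per 200 µl complete medium, with compound dilution added (20 µl) and incubated 48 h at 37 °C, 5% CO₂. Untreated cells set maximum viability and 1% Triton X-100 (last 15 min) set minimum. After a further 3 h at 37 °C, optical density read at 450 nm.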

[6] = molecular target: alpha-mannosidase (Canavalia ensiformis); test: Inhibition of jack bean alpha-mannosidase using p-nitrophenyl-alpha-D-mannopyranoside substrate incubated for 10 mins by UV spectrophotometry

SMILES	IC50 ([1]; read-out: IC50)	IC50 ([2]; read-out: IC50)	IC50 [1]	IC50 [2]	IC50 [4]	IC50 [6]	IC50 [3]	IC50 [5]
CCCCCCCCCCN1C[C@@H](O)C(O)(CCO)[C@@H](O)C1 (stereo partly specified)			Not Active	Not Active	15 µM		> 10 µM	> 10 µM
CCCCN1C[C@@H](O)C(O)(CCO)[C@@H](O)C1 (stereo partly specified)	360 µM	167 µM			> 50 µM	252 µM	> 10 µM	> 10 µM
OCCN1C[C@@H](O)C(O)(CCO)[C@@H](O)C1 (stereo partly specified)	252 µM			Not Active	> 50 µM	873 µM	> 10 µM	> 10 µM
OCCC1(O)[C@H](O)CNC[C@@H]1O (stereo partly specified)	418 µM			Not Active	> 50 µM	1830 µM	> 10 µM	> 10 µM

Continued, in another order:

IC50 ([1]; read-out: IC50)	IC50 ([2]; read-out: IC50)	IC50 [1]	IC50 [2]	IC50 [4]	IC50 [6]	SMILES	IC50 [3]	IC50 [5]
171 µM	1850 µM					OCCN1C[C@H](O)[C@@H](O)[C@H](O)[C@H]1CO [MIGLITOL]		
		Not Active	Not Active	> 50 µM		CCCCCCCCN1C[C@@H](O)C(O)(CCO)[C@@H](O)C1 (stereo partly specified)	> 10 µM	> 10 µM
	315 µM	Not Active		> 50 µM	183 µM	CCCCCCN1C[C@@H](O)C(O)(CCO)[C@@H](O)C1 (stereo partly specified)	> 10 µM	> 10 µM
